The source of these data is ChEMBL document CHEMBL4229344 (Eur J Med Chem, 2018).

In data set [1] the target is Protein kinase C delta type (Homo sapiens) (UniProt Q05655). Put plainly: Binding affinity to wild-type human partial length PRKCD (Q328 to D676 residues) expressed in bacterial expression system assessed as residual binding level at 1 uM by Kinomescan method relative to control. An outline of the steps:
(§1)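 KINOMEscan competition binding against a panel of 468 purified kinases/mutants, compound tested at 1 μM; readout is relative binding activity versus control.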

The target in data set [2] is Cyclin-dependent kinase 9 (Homo sapiens) (UniProt P50750). Put plainly: Binding affinity to wild-type human full length CDK9 (M1 to F372 residues) expressed in bacterial expression system assessed as residual binding level at 1 uM by Kinomescan method relative to control. An outline of the steps:
(§2)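 Single-concentration (1 μM) competition-binding screen run by KINOMEscan against a panel of 468 purified kinases and mutants. The read-out is the relative binding activity of the test compound to each kinase.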

For data set [3], the target named is Non-receptor tyrosine-protein kinase TYK2 (Homo sapiens) (UniProt P29597). Put plainly: Binding affinity to wild-type human partial length TYK2 JH2 pseudokinase domain (G556 to D888 residues) expressed in mammalian expression system assessed as residual binding level at 1 uM by Kinomescan method relative to control.
In data set [4] the target is Mitogen-activated protein kinase kinase kinase kinase 2 (Homo sapiens) (UniProt Q12851). Put plainly: Binding affinity to wild-type human partial length MAP4K2 (M1 to G318 residues) expressed in mammalian expression system assessed as residual binding level at 1 uM by Kinomescan method relative to control.
Data set [5] has as its target Mitogen-activated protein kinase kinase kinase 13 (Homo sapiens) (UniProt O43283). The data set is described as follows: Binding affinity to wild-type human full length LZK (M1 to W966 residues) expressed in mammalian expression system assessed as residual binding level at 1 uM by Kinomescan method relative to control. An outline of the steps: as §2
In data set [6] the target is Vascular endothelial growth factor receptor 2 (Homo sapiens) (UniProt P35968). The data set is described as follows: Binding affinity to wild-type human partial length VEGFR2 (R787 to P1253 residues) expressed in mammalian expression system assessed as residual binding level at 1 uM by Kinomescan method relative to control. Put shortly: as §1
The target in data set [7] is Wee1-like protein kinase (Homo sapiens) (UniProt P30291). Put plainly: Binding affinity to wild-type human partial length WEE1 (M291 to K575 residues) expressed in bacterial expression system assessed as residual binding level at 1 uM by Kinomescan method relative to control. Put shortly: as §1
In data set [8] the target is Tyrosine-protein kinase Fes/Fps (Homo sapiens) (UniProt P07332). The data set is described as follows: Binding affinity to wild-type human partial length FES (I527 to R822 residues) expressed in bacterial expression system assessed as residual binding level at 1 uM by Kinomescan method relative to control.
Data set [9] has as its target Cyclin-dependent kinase 11B (Homo sapiens) (UniProt P21127). The data set is described as follows: Binding affinity to wild-type human partial length CDC2L1 (P353 to G692 residues) expressed in bacterial expression system assessed as residual binding level at 1 uM by Kinomescan method relative to control. An outline of the steps: (§3)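 Kinome-wide competition binding screen against a panel of 468 purified kinases/mutants, with the test compound at a single concentration of 1 μM. Read-out is the relative binding activity of each kinase in the presence of compound.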

A short description of data set [10]: Apparent clearance in Sprague-Dawley rat at 1 mg/kg, iv. Particulars: in vivo, read-out: CL(app) (converted). The data set is classed as ADME, organism-based.
Data set [11] addresses Cyclin-dependent kinase 19 (Homo sapiens) (UniProt Q9BWU1). Put plainly: Binding affinity to wild-type human partial length CDK11 (M1 to N360 residues) expressed in bacterial expression system assessed as residual binding level at 1 uM by Kinomescan method relative to control. An outline of the steps: as §3
For data set [12], the target named is Serine/threonine-protein kinase ULK3 (Homo sapiens) (UniProt Q6PHR2). Put plainly: Binding affinity to wild-type human partial length ULK3 (M1 to Q290 residues) expressed in mammalian expression system assessed as residual binding level at 1 uM by Kinomescan method relative to control.
Data set [13] concerns the target Tyrosine-protein kinase receptor Tie-1 (Homo sapiens) (UniProt P35590). The data set is described as follows: Binding affinity to wild-type human partial length TIE1 (T819 to A1138 residues) expressed in bacterial expression system assessed as residual binding level at 1 uM by Kinomescan method relative to control.
Data set [14] concerns the target Non-receptor tyrosine-protein kinase TNK1 (Homo sapiens) (UniProt Q13470). Put plainly: Binding affinity to wild-type human full length TNK1 (M1 to P661 residues) expressed in bacterial expression system assessed as residual binding level at 1 uM by Kinomescan method relative to control. Put shortly: (§4)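 KINOMEscan competition binding against 468 purified kinases/mutants, test compound at 1 µM; residual binding relative to control.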

Data set [15] deals with Dual specificity tyrosine-phosphorylation-regulated kinase 1B (Homo sapiens) (UniProt Q9Y463). Put plainly: Binding affinity to wild-type human full length DYRK1B (M1 to S629 residues) expressed in bacterial expression system assessed as residual binding level at 1 uM by Kinomescan method relative to control. An outline of the steps:
as §4

Data set [16] addresses Leucine-rich repeat serine/threonine-protein kinase 2 (Homo sapiens) (UniProt Q5S007). Put plainly: Binding affinity to wild-type human partial length LRRK2 (H970 to E2527 residues) expressed in mammalian expression system assessed as residual binding level at 1 uM by Kinomescan method relative to control.
The subject of data set [17] is Receptor-type tyrosine-protein kinase FLT3 (Homo sapiens), P36888 [D835V]. The data set is described as follows: Binding affinity to human partial length FLT3 D835V mutant (V592 to Y969 residues) expressed in bacterial expression system assessed as residual binding level at 1 uM by Kinomescan method relative to control. Put shortly: (§5)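 Kinome-wide single-concentration binding screen (KINOMEscan) at 1 μM against a panel of 468 purified kinases and mutants. Read-out is relative binding of each kinase compared with control. Selectivity across the panel was summarised as an S(10) score.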

Data set [18] deals with Ribosomal protein S6 kinase alpha-2 (Homo sapiens) (UniProt Q15349). Put plainly: Binding affinity to wild-type human partial length C-terminal RSK3 kinase domain 2 (V403 to K700 residues) expressed in bacterial expression system assessed as residual binding level at 1 uM by Kinomescan method relative to control.
Data set [19] addresses Serine/threonine-protein kinase pim-2 (Homo sapiens) (UniProt Q9P1W9). Put plainly: Binding affinity to wild-type human partial length PIM2 (M1 to E291 residues) expressed in bacterial expression system assessed as residual binding level at 1 uM by Kinomescan method relative to control.
For data set [20], the target named is Calcium/calmodulin-dependent protein kinase kinase 2 (Homo sapiens) (UniProt Q96RR4). Put plainly: Binding affinity to wild-type human partial length CAMKK2 (D65 to V471 residues) expressed in bacterial expression system assessed as residual binding level at 1 uM by Kinomescan method relative to control. An outline of the steps: as §3
Data set [21] has as its target Serine/threonine-protein kinase NIM1 (Homo sapiens) (UniProt Q8IY84). The data set is described as follows: Binding affinity to wild-type human partial length NIM1 (Q44 to N355 residues) expressed in mammalian expression system assessed as residual binding level at 1 uM by Kinomescan method relative to control.
For data set [22], the system named is Tyrosine-protein kinase ABL1 (Homo sapiens), P00519 [F317L]. Put plainly: Binding affinity to human non-phosphorylated ABL1 F317L mutant (S229 to K512 residues) expressed in mammalian expression system assessed as residual binding level at 1 uM by Kinomescan method relative to control. An outline of the steps:
as §5

Chain of Cyclin-dependent kinase 11B (Homo sapiens) (P21127 whole entry, the tested form may be a part): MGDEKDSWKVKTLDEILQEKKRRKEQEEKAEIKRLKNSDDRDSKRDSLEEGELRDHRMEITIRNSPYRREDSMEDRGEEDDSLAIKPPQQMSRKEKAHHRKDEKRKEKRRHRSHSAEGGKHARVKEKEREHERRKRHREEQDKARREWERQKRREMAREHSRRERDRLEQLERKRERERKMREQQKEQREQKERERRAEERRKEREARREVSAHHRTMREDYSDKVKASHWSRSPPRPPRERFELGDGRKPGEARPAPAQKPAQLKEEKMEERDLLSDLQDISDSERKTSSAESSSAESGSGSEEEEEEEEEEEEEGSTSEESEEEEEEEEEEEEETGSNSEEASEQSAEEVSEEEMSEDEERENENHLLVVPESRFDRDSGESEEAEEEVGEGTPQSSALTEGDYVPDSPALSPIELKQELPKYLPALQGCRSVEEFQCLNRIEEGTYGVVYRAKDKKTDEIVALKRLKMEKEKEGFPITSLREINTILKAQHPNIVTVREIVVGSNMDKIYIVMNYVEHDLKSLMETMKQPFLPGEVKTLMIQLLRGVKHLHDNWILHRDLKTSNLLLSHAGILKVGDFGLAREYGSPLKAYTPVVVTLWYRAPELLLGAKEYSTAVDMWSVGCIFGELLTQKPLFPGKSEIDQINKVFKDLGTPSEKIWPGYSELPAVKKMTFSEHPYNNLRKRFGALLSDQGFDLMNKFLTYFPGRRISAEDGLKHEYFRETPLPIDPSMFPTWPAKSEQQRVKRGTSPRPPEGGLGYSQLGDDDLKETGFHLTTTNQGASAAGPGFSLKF
Chain of Tyrosine-protein kinase ABL1 (Homo sapiens), P00519 [F317L] (P00519 whole entry F317L, the tested form may be a part): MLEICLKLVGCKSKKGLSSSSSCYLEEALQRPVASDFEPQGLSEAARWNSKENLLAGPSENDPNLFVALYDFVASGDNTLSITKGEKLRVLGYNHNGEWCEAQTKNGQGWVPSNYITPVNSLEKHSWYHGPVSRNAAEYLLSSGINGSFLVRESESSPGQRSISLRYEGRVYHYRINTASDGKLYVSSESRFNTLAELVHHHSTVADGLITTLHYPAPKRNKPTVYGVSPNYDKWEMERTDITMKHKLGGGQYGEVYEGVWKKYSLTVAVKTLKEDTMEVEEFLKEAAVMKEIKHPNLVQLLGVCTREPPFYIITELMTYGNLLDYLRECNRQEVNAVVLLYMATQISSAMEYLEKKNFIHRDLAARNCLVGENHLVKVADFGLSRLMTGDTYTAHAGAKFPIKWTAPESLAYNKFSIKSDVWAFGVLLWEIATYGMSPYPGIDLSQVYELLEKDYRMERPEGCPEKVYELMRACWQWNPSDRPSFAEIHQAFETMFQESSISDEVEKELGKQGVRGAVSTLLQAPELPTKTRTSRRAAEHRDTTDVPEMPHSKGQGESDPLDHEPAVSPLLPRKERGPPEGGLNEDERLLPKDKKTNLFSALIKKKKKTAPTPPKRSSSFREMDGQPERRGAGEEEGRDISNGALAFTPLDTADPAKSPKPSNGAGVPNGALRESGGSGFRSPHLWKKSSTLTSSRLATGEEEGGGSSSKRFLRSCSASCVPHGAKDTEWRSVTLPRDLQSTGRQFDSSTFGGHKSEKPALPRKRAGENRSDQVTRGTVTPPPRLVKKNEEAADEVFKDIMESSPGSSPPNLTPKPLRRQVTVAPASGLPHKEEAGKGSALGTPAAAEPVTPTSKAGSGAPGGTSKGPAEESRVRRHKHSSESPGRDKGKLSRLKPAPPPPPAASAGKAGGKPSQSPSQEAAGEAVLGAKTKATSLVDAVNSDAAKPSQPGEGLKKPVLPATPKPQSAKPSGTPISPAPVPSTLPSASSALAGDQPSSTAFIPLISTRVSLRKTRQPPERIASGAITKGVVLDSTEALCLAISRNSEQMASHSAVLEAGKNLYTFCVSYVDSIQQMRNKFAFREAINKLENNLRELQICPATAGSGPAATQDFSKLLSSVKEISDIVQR
Chain of Wee1-like protein kinase (Homo sapiens) (P30291 whole entry, looked up, the tested form may be a part): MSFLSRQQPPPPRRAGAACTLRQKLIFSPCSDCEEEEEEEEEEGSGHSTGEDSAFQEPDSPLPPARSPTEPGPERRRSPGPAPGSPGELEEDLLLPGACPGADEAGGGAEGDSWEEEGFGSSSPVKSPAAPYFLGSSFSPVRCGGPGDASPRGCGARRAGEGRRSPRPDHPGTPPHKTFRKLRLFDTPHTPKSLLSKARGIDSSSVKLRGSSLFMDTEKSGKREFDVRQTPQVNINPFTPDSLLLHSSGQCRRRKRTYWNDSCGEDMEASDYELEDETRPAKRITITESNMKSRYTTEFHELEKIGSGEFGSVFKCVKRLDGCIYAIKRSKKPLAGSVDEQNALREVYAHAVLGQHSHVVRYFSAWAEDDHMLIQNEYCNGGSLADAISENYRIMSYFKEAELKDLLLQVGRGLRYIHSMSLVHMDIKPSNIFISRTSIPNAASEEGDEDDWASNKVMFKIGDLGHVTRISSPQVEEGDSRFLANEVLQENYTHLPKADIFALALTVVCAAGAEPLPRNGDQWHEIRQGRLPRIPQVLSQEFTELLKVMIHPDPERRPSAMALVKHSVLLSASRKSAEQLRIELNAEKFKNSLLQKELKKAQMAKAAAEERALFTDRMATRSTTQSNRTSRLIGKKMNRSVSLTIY
Chain of Mitogen-activated protein kinase kinase kinase 13 (Homo sapiens) (O43283 whole entry, the tested form may be a part): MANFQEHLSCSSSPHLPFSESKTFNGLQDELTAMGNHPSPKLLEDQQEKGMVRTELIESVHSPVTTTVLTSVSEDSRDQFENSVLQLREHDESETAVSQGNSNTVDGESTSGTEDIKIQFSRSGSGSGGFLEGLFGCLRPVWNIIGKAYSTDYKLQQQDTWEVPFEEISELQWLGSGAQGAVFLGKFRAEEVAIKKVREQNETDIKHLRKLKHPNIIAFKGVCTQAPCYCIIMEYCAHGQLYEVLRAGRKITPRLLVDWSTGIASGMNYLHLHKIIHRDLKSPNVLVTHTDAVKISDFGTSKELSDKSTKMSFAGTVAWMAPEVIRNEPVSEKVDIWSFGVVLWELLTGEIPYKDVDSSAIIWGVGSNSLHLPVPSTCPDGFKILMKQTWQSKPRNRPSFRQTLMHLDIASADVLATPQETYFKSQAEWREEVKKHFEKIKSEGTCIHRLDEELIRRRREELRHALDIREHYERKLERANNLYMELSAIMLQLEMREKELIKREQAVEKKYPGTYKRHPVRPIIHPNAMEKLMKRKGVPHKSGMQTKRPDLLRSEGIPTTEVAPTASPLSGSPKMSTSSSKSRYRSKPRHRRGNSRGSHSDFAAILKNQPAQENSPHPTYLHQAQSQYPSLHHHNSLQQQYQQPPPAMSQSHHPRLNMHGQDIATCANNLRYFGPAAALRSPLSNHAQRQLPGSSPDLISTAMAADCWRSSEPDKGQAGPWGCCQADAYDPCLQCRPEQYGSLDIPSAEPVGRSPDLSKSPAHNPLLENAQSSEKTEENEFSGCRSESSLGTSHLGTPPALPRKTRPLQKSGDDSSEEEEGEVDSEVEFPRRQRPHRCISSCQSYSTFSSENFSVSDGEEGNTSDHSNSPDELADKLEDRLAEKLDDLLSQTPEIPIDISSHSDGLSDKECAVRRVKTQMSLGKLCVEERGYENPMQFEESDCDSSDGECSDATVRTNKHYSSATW
Chain of Serine/threonine-protein kinase ULK3 (Homo sapiens) (Q6PHR2 whole entry, the tested form may be a part): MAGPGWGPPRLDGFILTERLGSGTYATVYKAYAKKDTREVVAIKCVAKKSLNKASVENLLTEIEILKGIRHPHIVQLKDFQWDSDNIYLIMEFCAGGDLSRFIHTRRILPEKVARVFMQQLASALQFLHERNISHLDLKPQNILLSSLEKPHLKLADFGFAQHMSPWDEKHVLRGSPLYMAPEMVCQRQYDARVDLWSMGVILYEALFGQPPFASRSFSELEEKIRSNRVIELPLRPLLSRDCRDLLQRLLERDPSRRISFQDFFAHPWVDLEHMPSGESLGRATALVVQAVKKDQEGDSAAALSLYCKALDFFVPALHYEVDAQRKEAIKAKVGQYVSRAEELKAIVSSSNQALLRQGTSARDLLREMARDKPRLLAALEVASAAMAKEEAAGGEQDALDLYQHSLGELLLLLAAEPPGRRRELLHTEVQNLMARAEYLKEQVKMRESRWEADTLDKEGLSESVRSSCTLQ
Chain of Dual specificity tyrosine-phosphorylation-regulated kinase 1B (Homo sapiens) (Q9Y463 whole entry, looked up, the tested form may be a part): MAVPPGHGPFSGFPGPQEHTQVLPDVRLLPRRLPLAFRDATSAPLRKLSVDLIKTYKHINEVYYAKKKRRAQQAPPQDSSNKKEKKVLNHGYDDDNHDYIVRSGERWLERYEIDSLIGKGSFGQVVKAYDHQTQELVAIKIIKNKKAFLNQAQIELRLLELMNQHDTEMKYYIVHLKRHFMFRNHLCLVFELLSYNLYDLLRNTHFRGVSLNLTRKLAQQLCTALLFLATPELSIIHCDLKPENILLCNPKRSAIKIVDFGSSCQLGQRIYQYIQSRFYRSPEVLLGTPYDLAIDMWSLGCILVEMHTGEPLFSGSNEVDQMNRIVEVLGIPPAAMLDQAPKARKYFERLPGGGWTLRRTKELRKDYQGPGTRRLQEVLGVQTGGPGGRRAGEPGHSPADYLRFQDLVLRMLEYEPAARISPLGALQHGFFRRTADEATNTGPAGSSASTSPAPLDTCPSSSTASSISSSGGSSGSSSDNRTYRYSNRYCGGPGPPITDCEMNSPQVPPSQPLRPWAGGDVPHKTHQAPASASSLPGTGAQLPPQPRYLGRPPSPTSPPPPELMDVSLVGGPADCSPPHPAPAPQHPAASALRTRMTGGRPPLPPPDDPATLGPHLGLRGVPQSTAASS
Chain of Serine/threonine-protein kinase NIM1 (Homo sapiens) (Q8IY84 whole entry, the tested form may be a part): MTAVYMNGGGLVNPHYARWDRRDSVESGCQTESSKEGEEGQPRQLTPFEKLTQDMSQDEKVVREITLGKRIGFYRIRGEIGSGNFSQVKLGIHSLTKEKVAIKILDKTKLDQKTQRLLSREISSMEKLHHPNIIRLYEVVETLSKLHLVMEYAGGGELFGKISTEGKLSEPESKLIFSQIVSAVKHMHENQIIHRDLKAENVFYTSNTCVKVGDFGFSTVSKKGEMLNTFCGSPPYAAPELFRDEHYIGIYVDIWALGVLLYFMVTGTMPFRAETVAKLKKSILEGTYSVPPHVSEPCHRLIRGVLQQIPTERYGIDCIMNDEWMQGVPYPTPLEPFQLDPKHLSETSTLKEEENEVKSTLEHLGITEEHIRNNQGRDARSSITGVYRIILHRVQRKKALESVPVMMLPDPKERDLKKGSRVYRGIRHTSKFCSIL

Take `Cc1ccc(NC(=O)c2ccc(CN(CCN(C)C)C(=O)c3cccnc3)cc2)cc1Nc1nccc(-c2cccnc2)n1`: the Activity in data set [1] is 87%; in [2], 100%; in data set [3] it was 91%; in data set [4], 100%; in [5] it was 100%; in data set [6], 92%. Also, the Activity was determined as 87% in [7]; 85% in [8]; 91% in data set [9]; 82% in [11]; 85% in data set [12]; 93% in data set [13]. The Activity in data set [14] is 87%; in data set [15], 51%; in [16], 100%; in [17], 100%; in data set [18], 88%; in data set [19], 93%. Moreover, the Activity in data set [20] turned out to be 91%; in data set [21], 100%; in [22], 79%. Further, the clearance in data set [10] is 32.7 mL/min/kg.
